Assay results: ChEMBL document CHEMBL1152736, “Synthesis and biological testing of thioalkane- and thioarene-spaced bis-beta-D-glucopyranosides” (Bioorg Med Chem, 2009)
Active and inactive are the calls of the source. The calls are words filed in the database; no cut-off is given here.

Key:
Type in all cases: functional, cell-based
MOLT-3 [1] = experiment: Induction of apoptosis in human MOLT3 cells at 10 uM after 24 hrs by fluorescence microscopy
How it was run: (§1)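 Cells exposed 24 h to DMSO vehicle or test agent at 10–75 µM. Stained with acridine orange; apoptosis scored morphologically by fluorescence microscopy, over 600 cells analyzed. % apoptosis = apoptotic cells / total cells counted × 100. Mean and SD of three determinations. Comparison with vehicle by Student's t-test (MOLT3) or Tukey HSD (U937).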

U-937 [2] = experiment: Induction of apoptosis in human U937 cells after 24 hrs by fluorescence microscopy; how it was run: as §1
U-937 [3] = experiment: Stimulation of growth of human U937 cells at 25 to 50 uM after 24 hrs
MOLT-3 [4] = experiment: Induction of apoptosis in human MOLT3 cells after 24 hrs by fluorescence microscopy; how it was run: as §1
U-937 [5] = experiment: Induction of apoptosis in human U937 cells at 10 uM after 24 hrs by fluorescence microscopy; how it was run: as §1
MOLT-3 [6] = experiment: Stimulation of growth of human MOLT3 cells at 25 to 50 uM after 24 hrs
MOLT-3 [7] = experiment: Reduction in viability of human MOLT3 cells at 75 uM after 24 hrs by MTS assay
How it was run: (§2)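 MTS colorimetric assay: 2 × 10⁴ cells in 100 µL RPMI-1640 with 5% FBS, 2 mM L-glutamine and penicillin–streptomycin, with compound or DMSO vehicle for 24 h. MTS reagent then added for 4 h and absorbance read at 490 nm. Mean and SD of three determinations. Comparison with vehicle by Student's t-test.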

U-937 [8] = experiment: Reduction in viability of human U937 at 75 uM after 24 hrs by MTS assay; how it was run: as §2

C=C(CO[C@@H]1O[C@H](COC(C)=O)[C@@H](OC(C)=O)[C@H](OC(C)=O)[C@H]1OC(C)=O)[S+]([O-])c1cccc([S+]([O-])C(=C)CO[C@@H]2O[C@H](COC(C)=O)[C@@H](OC(C)=O)[C@H](OC(C)=O)[C@H]2OC(C)=O)c1 (stereo partly drawn)
Activity (MOLT-3 [1]): inactive
Activity (U-937 [2]): Dose-dependent effect
Activity (U-937 [3]): Active
Activity (MOLT-3 [4]): Dose-dependent effect
Activity (U-937 [5]): inactive
Activity (MOLT-3 [6]): Active
Activity (MOLT-3 [7]): Active
Activity (U-937 [8]): Active
